From publication PMC11913021 (Journal of Medicinal Chemistry, 2024)
“And” between values parts separate entries of the source, which are not always exact repeats. Equal values may be shown once.

How the values were obtained:
PLD1 = target: T1, PLD1 (Homo sapiens, UniProt Q13393); assay: Drug affinity responsive target stability; type: binding; conditions: DARTS with immunoblotting
T1 sequence (Q13393 1-1074): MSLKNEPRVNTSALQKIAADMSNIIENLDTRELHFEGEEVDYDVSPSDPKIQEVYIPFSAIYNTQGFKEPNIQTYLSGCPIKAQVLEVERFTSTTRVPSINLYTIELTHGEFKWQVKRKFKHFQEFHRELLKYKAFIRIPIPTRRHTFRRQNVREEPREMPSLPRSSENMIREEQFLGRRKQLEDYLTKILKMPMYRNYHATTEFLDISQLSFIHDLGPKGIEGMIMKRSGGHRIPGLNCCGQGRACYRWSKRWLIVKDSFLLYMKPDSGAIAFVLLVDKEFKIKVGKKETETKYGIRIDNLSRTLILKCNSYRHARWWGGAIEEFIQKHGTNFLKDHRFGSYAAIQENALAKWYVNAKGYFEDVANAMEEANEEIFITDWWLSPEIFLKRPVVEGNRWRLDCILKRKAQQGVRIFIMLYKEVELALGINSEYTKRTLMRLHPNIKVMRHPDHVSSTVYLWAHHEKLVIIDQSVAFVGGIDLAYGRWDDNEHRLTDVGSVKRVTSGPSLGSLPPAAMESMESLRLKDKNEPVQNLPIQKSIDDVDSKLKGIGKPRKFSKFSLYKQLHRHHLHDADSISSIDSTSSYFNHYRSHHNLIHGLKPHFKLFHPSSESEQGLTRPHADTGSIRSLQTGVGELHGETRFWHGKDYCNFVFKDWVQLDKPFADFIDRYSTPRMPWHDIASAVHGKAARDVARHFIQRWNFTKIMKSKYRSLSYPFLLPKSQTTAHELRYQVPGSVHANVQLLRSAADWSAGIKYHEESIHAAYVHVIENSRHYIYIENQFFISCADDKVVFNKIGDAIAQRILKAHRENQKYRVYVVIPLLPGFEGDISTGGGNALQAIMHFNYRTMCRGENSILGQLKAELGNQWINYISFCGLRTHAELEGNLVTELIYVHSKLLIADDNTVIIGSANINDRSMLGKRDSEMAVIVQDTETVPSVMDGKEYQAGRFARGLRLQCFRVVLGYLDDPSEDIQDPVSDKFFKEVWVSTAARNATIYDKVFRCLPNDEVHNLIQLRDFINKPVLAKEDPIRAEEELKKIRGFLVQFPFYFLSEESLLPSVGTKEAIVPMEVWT
How it was run: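 A549 cells lysed in buffer with protease and phosphatase inhibitors. Cleared supernatant incubated with test compound for 1 h at RT, then digested with Pronase for 10 min at RT. Digestion stopped with SDS loading buffer and boiling at 100 °C for 5 min. PLD1 was detected by immunoblot, with β-tubulin as control.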

PLD = PLD activity inhibition in A549 cells; type: cell-based; conditions: read-out: IC50 for PLD inhibition
HCT116 cells = assay: WST-1 cell viability assay, HCT116; type: cell-based; conditions: read-out: IC50 of viability; HCT116, WST-1, 48 h
How it was run: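 Cells grown in DMEM or RPMI 1640 with 10% FBS and 1% penicillin/streptomycin at 37 °C, 5% CO2. Seeded at 5 × 10^3 cells/well and held 24 h at 37 °C, then exposed to test compound for 48 h. WST-1 absorbance was read at 450 nm, in triplicate. IC50 was taken as the concentration giving 50% growth inhibition versus control.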

A549 cells [1] = assay: IncuCyte cell growth and death assay; type: cell-based; conditions: time-dependent
A549 cells [2] = assay: Colony-forming assay; type: cell-based
How it was run: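 Cells seeded at 500–1,000 per well; test compound added 48 h after seeding, with 48 h exposure. Medium was changed every 3 days and cultures kept 10 days. Colonies were fixed in 4% PFA for 20 min, stained with crystal violet for 30 min, and counted by image analysis.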

LLC mouse lung cells = assay: LLC lung cancer syngeneic model in C57BL/6 mice; type: in vivo
How it was run: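 Male C57BL/6 mice (6 weeks old) received 3 × 10^5 LLC cells in PBS subcutaneously in the flank. From day 7 they were randomised to vehicle PO daily or test compound 10 mg/kg PO every other day, for 3 weeks. Tumour IHC used citrate antigen retrieval, blocking with 0.3% H2O2 and 2.5% horse serum, primary antibodies overnight at 4 °C, HRP/ABC with DAB, and hematoxylin counterstain. CD163 was assessed by immunofluorescence.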

LLC lung cancer cells = assay: LLC tumor model in immune-deficient nude mice; type: in vivo, mouse; conditions: immune-deficient nude mice injected with LLC cells
[3] = tumor tissue immunofluorescence

## N-(3,5-Bis(trifluoromethyl)phenyl)-3-(1H-indol-3-yl)propanamide [3r]
PLD1
  stability of PLD1 against Pronase: increased stability
PLD
  IC50: 1.97 µM
HCT116 cells
  IC50: 29 µM and 29.1 µM
A549 cells [1]
  death of A549 cells: increased
  proliferation of A549 cells: significantly suppressed
A549 cells [2]
  colony formation: significantly inhibited
LLC mouse lung cells; 10 mg/kg PO every other day, C57BL/6, LLC
  tumor formation: significantly attenuated
LLC mouse lung cells; IHC
  apoptosis in tumor tissue (active caspase 3 IHC): enhanced
  proliferation in tumor tissue (Ki67 IHC): reduced
LLC mouse lung cells; tumor tissue IHC
  expression of ’eat-me’ signals (calreticulin): increased
  levels of RAS and downstream molecules (p-ERK, p-Akt, p-IKBα): decreased
  levels of ’don’t eat-me’ signals (CD47, CD24, PD-L1): reduced
LLC mouse lung cells; [3]
  population of CD4^+ and IL-17^+ Th17 cells: increased
  population of CD80^+ pro-inflammatory M1 macrophages: increased
  population of CD163^+ anti-inflammatory M2 macrophages: decreased
  population of cytotoxic CD8^+ T cells: increased
LLC mouse lung cells; tumor-bearing mice vs vehicle
  size and weight of the spleen: recovered
LLC lung cancer cells
  tumor formation: significantly suppressed
